Measurements taken from ChEMBL document CHEMBL3272179, “Synthetic metabolites of neurohypophyseal hormones. (Des-9-glycinamide)oxytocin and (des-9-glycinamide, des-8-leucine)oxytocin” (1976).
Active and inactive are the calls of the source. No cut-off for these calls is given here. Positions of bridges follow the written chain, without caps; N, C: chain ends. Residues, ends and D or L forms follow the SMILES beside them.

Assays:
Gallus gallus [1] = assay: Vasodepressor activity in conscious chicken; assay type: functional
Method in brief: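 Conscious chickens, minimum three, procedure of Coon. Tested for agonist activity at up to 1 mg analog per injection. Four-point design or matches against USP Posterior Pituitary Reference Standard.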

Rattus norvegicus [2] = assay: Pressor activity in atropinized and urethane-anesthetized rat; assay type: functional
Method in brief: (§1)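 Minimum of five atropinized, urethane-anesthetized male rats, following U.S. Pharmacopeia procedures. Tested for agonist and antagonist activity at single doses up to 1 mg. USP Posterior Pituitary Reference Standard used as reference.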

[3] = Oxytocic activity in uterine horns of rat […]; assay type: functional
Method in brief: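 Six isolated uterine horns from three rats in natural estrus, with estrus confirmed by vaginal smear on the assay morning. Holton method as modified by Munsick, in Mg2+-free van Dyke-Hastings bathing solution. Four-point design or matches against USP Posterior Pituitary Reference Standard.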

Rattus norvegicus [4] = assay: Antidiuretic activity in inactin- and ethanol-anesthetized, hydrated Sprague-Dawley rat assessed as maximal depression of rate of urine flow; assay type: functional
Method in brief: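 Six male Sprague-Dawley rats, anesthetized with Inactin and ethanol and hydrated. Method of Jeffers et al. as modified by Sawyer. The effective response was the maximal depression of urine flow rate. Four-point design or matches against USP Posterior Pituitary Reference Standard.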

Anura = assay: Hydroosmotic activity in toad urinary bladder assessed as water transport; assay type: functional
Method in brief: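 Water transport across toad urinary bladder measured by Bentley's method as modified by Eggena et al. At least five animals. Four-point design or matches against USP Posterior Pituitary Reference Standard.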

Rattus norvegicus [5] = assay: Pressor activity in atropinized and urethane-anesthetized rat at 1 mg; assay type: functional, organism-based; method in brief: as §1
Gallus gallus [6] = assay: Inhibition of oxytocin-induced vasodepressor activity in conscious chicken; assay type: functional, organism-based
Method in brief: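 Analog and oxytocin injected simultaneously into conscious chickens (minimum three), procedure of Coon. Oxytocin held at 5×10^-11 mol while analog dose was raised stepwise to 5×10^-4 mol. Read-out was inhibition of the oxytocin vasodepressor response.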

SMILES	Activity (Gallus gallus [1])	Activity (Rattus norvegicus [2])	Activity [3]	Activity (Rattus norvegicus [4])	Activity (Anura)	Activity (Rattus norvegicus [5])	inhibition (Gallus gallus [6])
CC[C@H](C)[C@@H]1NC(=O)[C@H](Cc2ccc(O)cc2)NC(=O)[C@@H](N)CSSC[C@@H](C(=O)N2CCC[C@H]2C(=O)N[C@@H](CC(C)C)C(=O)NCC(N)=O)NC(=O)[C@H](CC(N)=O)NC(=O)[C@H](CCC(N)=O)NC1=O [OXYTOCIN]	507 U/mg	3.1 U/mg	546 U/mg	2.1 U/mg	2.3 ×10⁻⁹ M	–	–
CC[C@H](C)[C@@H]1NC(=O)[C@H](Cc2ccc(O)cc2)NC(=O)[C@@H](N)CSSC[C@@H](C(=O)N2CCC[C@H]2C(=O)O)NC(=O)[C@H](CC(N)=O)NC(=O)[C@H](CCC(N)=O)NC1=O (H-CYIQNCP-OH; disulfide 1-6)	0.1 U/mg	–	2.7 U/mg	0.06 U/mg	–	inactive	–
CC[C@H](C)[C@@H]1NC(=O)[C@H](Cc2ccc(O)cc2)NC(=O)[C@@H](N)CSSC[C@@H](C(=O)N2CCC[C@H]2C(=O)N[C@@H](CC(C)C)C(=O)O)NC(=O)[C@H](CC(N)=O)NC(=O)[C@H](CCC(N)=O)NC1=O (H-CYIQNCPL-OH; disulfide 1-6)	–	–	2.4 U/mg	0.08 U/mg	4 ×10⁻⁹ M	inactive	Active
